According to PMC7954469 (European journal of medicinal chemistry, 2021):
Read-outs that look alike come from different tables or passages of the source. Where a SMILES comes first, the peptide text is derived from it. [ ]: non-standard residue; d: D form. The star is where a group is joined. Cbz = O=C(OCc1ccccc1)*

Experiments:
[1] = molecular target: C522A-p97 (Homo sapiens, UniProt P55072, C522A); settings: cited from earlier work
[2] = test system: Ub^G76V-GFP; settings: read-out: Apparent IC50 Ub^G76V-GFP; adapted from reference; cited from earlier work
[3] = test system: Syk; settings: cited from earlier work
[4] = molecular target: T1, p97 (Homo sapiens, UniProt P55072); settings: read-out: Apparent IC50 p97; ATPase activity; adapted from reference; cited from earlier work
T1 sequence (P55072 whole entry): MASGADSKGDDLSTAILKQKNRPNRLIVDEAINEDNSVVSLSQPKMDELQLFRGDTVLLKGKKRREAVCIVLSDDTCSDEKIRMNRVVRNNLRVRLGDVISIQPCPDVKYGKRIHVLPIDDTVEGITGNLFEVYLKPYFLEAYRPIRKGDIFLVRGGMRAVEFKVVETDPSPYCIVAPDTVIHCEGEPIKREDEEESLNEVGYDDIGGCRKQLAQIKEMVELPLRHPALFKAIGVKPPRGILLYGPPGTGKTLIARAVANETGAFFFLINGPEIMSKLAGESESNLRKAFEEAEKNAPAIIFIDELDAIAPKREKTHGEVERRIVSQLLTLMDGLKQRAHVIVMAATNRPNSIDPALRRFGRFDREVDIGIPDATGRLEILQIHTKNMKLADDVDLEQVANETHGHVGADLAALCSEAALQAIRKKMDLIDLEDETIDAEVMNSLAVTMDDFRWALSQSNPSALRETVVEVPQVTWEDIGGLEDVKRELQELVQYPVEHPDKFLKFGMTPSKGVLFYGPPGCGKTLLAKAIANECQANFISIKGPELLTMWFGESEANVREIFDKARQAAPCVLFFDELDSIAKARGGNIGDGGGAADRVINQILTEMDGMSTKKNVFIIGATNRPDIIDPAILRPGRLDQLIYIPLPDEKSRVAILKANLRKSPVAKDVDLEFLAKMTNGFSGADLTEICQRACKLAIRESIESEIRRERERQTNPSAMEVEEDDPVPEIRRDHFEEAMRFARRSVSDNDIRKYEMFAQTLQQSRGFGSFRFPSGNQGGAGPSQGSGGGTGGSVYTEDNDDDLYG

[5] = test system: ODD-Luc; settings: read-out: Apparent IC50 ODD-Luc; adapted from reference; cited from earlier work
[6] = test system: p97; settings: cited from earlier work
[7] = molecular target: T1, p97; test: p97 ATPase activity assay; type: biochemical
[8] = molecular target: T532C-yeast Cdc48 (Saccharomyces cerevisiae, UniProt P25694, T532C); test: ATPase activity assay, T532C-yeast Cdc48; type: biochemical
Chain of T532C-yeast Cdc48 (P25694 whole entry T532C): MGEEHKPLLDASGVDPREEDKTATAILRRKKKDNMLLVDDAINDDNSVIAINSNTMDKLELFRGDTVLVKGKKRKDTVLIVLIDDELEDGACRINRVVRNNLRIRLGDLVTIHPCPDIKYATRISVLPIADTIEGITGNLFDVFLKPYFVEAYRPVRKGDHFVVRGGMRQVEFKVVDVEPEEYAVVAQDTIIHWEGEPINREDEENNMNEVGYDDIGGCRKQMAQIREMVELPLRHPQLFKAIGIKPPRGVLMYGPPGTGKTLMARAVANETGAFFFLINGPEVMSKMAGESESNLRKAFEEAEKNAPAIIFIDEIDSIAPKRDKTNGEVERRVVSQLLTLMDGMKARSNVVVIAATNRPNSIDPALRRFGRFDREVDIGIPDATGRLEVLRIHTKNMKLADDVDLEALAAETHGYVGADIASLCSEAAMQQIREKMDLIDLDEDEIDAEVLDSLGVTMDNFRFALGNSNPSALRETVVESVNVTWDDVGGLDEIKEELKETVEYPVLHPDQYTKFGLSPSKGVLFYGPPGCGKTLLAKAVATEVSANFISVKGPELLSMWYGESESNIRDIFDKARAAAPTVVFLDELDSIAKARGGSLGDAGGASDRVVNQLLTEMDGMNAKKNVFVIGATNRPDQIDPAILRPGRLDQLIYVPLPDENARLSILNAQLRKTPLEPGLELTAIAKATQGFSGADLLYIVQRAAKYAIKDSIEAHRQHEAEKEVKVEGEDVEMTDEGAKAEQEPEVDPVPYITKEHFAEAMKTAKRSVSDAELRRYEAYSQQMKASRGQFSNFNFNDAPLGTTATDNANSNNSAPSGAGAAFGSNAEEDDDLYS

[9] = test system: Ub^G76V-GFP; test: Washout; type: cell-based, human; settings: cycloheximide, additional 17 h
[10] = molecular target: Yeast Cdc48 (Saccharomyces cerevisiae, UniProt P25694); test: ATPase activity assay, yeast Cdc48; type: biochemical
Chain of Yeast Cdc48 (P25694 whole entry): as the sequence (P25694 whole entry T532C) above, with C532T counted along it

[11] = molecular target: Hamster NSF (Cricetulus griseus, UniProt P18708); test: ATPase activity assay, NSF; type: biochemical
Chain of Hamster NSF (P18708 whole entry): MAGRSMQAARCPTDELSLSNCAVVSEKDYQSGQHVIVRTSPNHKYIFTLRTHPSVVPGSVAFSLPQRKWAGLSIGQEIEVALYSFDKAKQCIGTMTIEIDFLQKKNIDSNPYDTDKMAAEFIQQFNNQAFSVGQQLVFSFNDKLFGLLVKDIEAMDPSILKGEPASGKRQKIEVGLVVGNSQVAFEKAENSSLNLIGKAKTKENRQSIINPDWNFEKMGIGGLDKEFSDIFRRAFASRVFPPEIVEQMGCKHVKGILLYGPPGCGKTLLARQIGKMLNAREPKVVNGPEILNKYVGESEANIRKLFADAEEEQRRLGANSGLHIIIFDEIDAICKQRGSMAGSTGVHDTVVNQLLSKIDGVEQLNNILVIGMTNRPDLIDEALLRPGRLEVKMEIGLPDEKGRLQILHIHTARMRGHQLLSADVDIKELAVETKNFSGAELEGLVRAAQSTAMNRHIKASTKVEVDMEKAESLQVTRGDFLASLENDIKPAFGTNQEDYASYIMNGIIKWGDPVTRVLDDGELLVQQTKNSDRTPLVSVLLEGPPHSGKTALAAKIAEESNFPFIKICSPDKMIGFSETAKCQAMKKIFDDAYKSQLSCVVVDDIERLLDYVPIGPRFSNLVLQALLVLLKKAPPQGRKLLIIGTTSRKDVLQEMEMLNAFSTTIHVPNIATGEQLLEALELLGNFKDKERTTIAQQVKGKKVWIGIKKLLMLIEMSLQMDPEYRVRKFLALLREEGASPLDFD

[12] = test system: CB-5083 resistant HCT116 cell line harboring D649A, T688A p97 mutant (CB-R); test: Anti-proliferative assay, CB-5083 resistant HCT116; type: cell-based, human; settings: compared with parental HCT116; listed as PPA
[13] = test system: TCRα-GFP; test: TCRα-GFP; type: cell-based, human; settings: 10 μM, 60 min or 120 min, cycloheximide, HEK293 cells
How it was run: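 HEK293 cells stably expressing TCRα-GFP were pretreated 1 h with 4 μM MG132, then washed. They were then incubated with 50 μM cycloheximide plus 10 μM test compound, or MG132 as control, for 60 or 120 min before harvest. Lysates were immunoblotted with anti-GFP, with anti-p97 as loading control, and detected by ECL.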

[14] = molecular target: Human 26S proteasome (Homo sapiens, UniProt P28074); test: Human 26S proteasome activity assay; type: biochemical; settings: 5, 25, or 50 μM; affinity-purified 26S proteasome from Hek293 cells; listed as PPA
How it was run: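 26S proteasome was affinity-purified from HEK293 cells stably expressing tagged Rpn11. Suc-LLVY-AMC (60 μM) then started the reaction. Fluorescence was read every 3 min for 30 min, in sextuplicate.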

[15] = test system: NMS-873 resistant HCT116 cell line harboring A530T p97 mutant (NMS-R); test: Anti-proliferative assay, NMS-873 resistant HCT116; type: cell-based, human; settings: compared with parental HCT116; listed as PPA
How it was run: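 Cells were grown in RPMI1640 or DMEM with 5% FBS and 1% penicillin-streptomycin. Seeding was 750 or 3000 cells/well, set from each line's luminescence–cell-number standard curve. After 24 h, cells got test compound (eight three-fold dilutions) for 48 h at 37 °C, 5% CO2. Viability was read by CellTiter-Glo luminescence. IC50 came from % growth versus DMSO control. Data are mean ± SEM of four replicate experiments.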

[16] = test system: cancer cell lines; settings: cited from earlier work
[17] = test system: C522A mutant; settings: cited from earlier work

Chain of C522A-p97 (P55072 whole entry C522A): as the sequence (P55072 whole entry) above, with C522A counted along it

Molecule: 3,4-methylenedioxy-β-nitrostyrene [Compound 2]
- Activity towards the C522A mutant (in words) [1]: poor activity
- IC50 [2]: 1.6 ± 0.4 µM
- IC50 Syk (in words) [3]: submicromolar
- IC50 [4]: 1.7 ± 0.5 µM
- IC50 [5]: 3.9 ± 1 µM

Molecule: O=C(/C=C1\Nc2ccccc2C(=O)N2CCC[C@@H]12)/C=C/c1c[nH]c2ccc(I)cc12 [5’-I-Fuligocandin B]
- IC50 [6]: 7 µM

Molecule: Cc1ccc(-c2c(C(=O)CF)n(CCCO)c3ncnc(N)c23)cc1 [Compound 5]
- Less active than compound 4 ([7]; in vitro and cell-based p97 assays, summary of Table 1): 10 fold

Molecule: O=C(O)/C=C/c1ccc2c(c1)OCO2 [Compound 7]
- Activity in ATPase and Ub^G76V-GFP turnover assays (in words) ([7]; summary of Tables 2 and 3): complete loss of activity

Molecule: CC(C)(C)n1nc(-c2ccccc2)c2c(N)ncnc21 [Compound 17, 4-amino-1-tert-butyl-3-phenyl pyrazolo[3,4-d]pyrimidine]
- IC50 [8]: > 100 µM

Molecule: C=CC(=O)Nc1ncnc2c1c(-c1ccccc1)nn2C(C)(C)C [Compound 18, N-(1-(tert-butyl)-3-phenyl-1H-pyrazolo[3,4-d]pyrimidin-4-yl)acrylamide]
- Reversibility: Ub^G76V-GFP degradation after washout (in words) [9]: irreversibly block degradation
- IC50 [10]: 300 µM
- IC50 [11]: 100 µM
- NSF less sensitive than p97 [11]: more than 100 fold
- Anti-proliferative activity in CB-R HCT116 (in words) [12]: can inhibit growth
- Selectivity on wild-type vs. Cys522-mutated p97 [7]: up to 100 fold
- Degradation of ERAD substrate TCRα-GFP (in words) [13]: block degradation
- Inhibition of hydrolysis of LLVY-AMC by 26S proteasome (in words) [14]: did not inhibit
- Anti-proliferative activity in NMS-R HCT116 (in words) [15]: can inhibit growth

Molecule: CC(C)(C)n1nc(-c2ccc3ccccc3c2)c2c(N)ncnc21 [Compound 21, 2-Naphthyl pyrazolopyrimidine]
- IC50 [8]: > 100 µM

Molecule: CC(C)C[C@@H](C=O)NC(=O)[C@@H](CC(C)C)NC(=O)[C@H](CC(C)C)NC(=O)OCc1ccccc1 [MG132] (Cbz-Leu-[dL]-Leu-aldehyde)
- Reversibility: Ub^G76V-GFP degradation after washout (in words) [9]: degraded after washing out

Molecule: COc1cccc2c(NCc3ccccc3)nc(-n3c(N)nc4ccccc43)nc12 [ML240]
- IC50 [6]: ~0.1 µM

Molecule: c1ccc(CNc2nc(N3CCOc4ccccc43)nc3c2CCCC3)cc1 [ML241]
- IC50 [6]: ~0.1 µM

Molecule: CC(C)N1CCN(CCNC2CCN(c3cccc(-c4cc5cc(F)ccc5[nH]4)c3)CC2)CC1 [UPCDC30245]
- IC50 ([6]; allosteric p97 inhibitor): 0.027 µM

Molecule: CC(=O)OCC1=C(C)C[C@H]([C@@H](C)[C@H]2CC[C@H]3[C@@H]4C[C@H]5O[C@]56[C@@H](O)C=CC(=O)[C@]6(C)[C@H]4CC[C@]23C)OC1=O [Withaferin A 27-Acetate]
- Anti-proliferative effects at lower concentration than p97 IC50 [16]: 10 fold
- Inhibition against the C522A mutant (in words) [17]: didn’t show inhibition
- IC50 ([6]; wild-type p97): 21 µM

Molecule: CC1CCCC=CC(=O)c2c(O)cc(O)cc2CC(=O)O1 (stereo not shown) [Δ(10,11)-Dehydrocurvularin]
- IC50 ([6]; covalent bond with Cys522): 15.3 ± 9.9 µM

Molecule: Oxaspirol B
- IC50 [6]: 31.2 ± 3 µM
